Measurements: ChEMBL document CHEMBL1126823, “Benextramine-neuropeptide Y receptor interactions: contribution of the benzylic moieties to [3H]neuropeptide Y displacement activity” (J Med Chem, 1993)

Key:
[1] = Binding affinity against rat NPY receptor by using [3H]NPY as radioligand
In short: (§1)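 Male Sprague-Dawley rat (250-300 g) brain membrane homogenate (1.2-1.6 mg protein/mL) incubated with 1.0 nM [3H]NPY and analog 10^-3 to 10^-7 M in Krebs-Ringer bicarbonate/50 mM phosphate, 0.1% BSA, 0.05% bacitracin, pH 7.4, 90 min at 25 °C. Nonspecific binding defined with 1 µM NPY. Filtration onto PEI-treated glass-fiber filters, scintillation counting. IC50 from competitive binding isotherm fit.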

Rattus norvegicus = organism: Rattus norvegicus; experiment: Displacement of [3H]NPY from rat brain NPY receptor compared to benextramine; in short: as §1
[2] = Relative potency of compound at alpha-adrenoceptor to that of benextramine was measured by ability to antagonize the effect of epinephrine on the contractions of the electrically stimulated rat vas deferens; format: tissue-based

Row | SMILES | IC50 [1] | Relative activity (Rattus norvegicus) | Relative activity [2]
1 | Oc1ccc(CNCCCCCCNCCSSCCNCCCCCCNCc2ccc(O)cc2)cc1 | 162 µM | 0.4 | 0.14
2 | Clc1ccc(CNCCCCCCNCCSSCCNCCCCCCNCc2ccc(Cl)cc2)cc1 | 37.8 µM | 1.5 | 0.5
3 | Oc1ccccc1CNCCCCCCNCCSSCCNCCCCCCNCc1ccccc1O | 50.6 µM | 1.1 | 0.36
4 | Clc1ccccc1CNCCCCCCNCCSSCCNCCCCCCNCc1ccccc1Cl | 79.9 µM | 0.7 | 0.44
5 | NCCCCCCNCCSSCCNCCCCCCN | > 1400 µM | < 0.04 | 0.27

Further lines, with some results ahead:

Row | IC50 [1] | Relative activity (Rattus norvegicus) | SMILES | Relative activity [2]
6 | 44.1 µM | 1.3 | COc1ccc(CNCCCCCCNCCSSCCNCCCCCCNCc2ccc(OC)cc2)cc1 | 0.81
7 | 21.5 µM | 2.7 | COc1cccc(CNCCCCCCNCCSSCCNCCCCCCNCc2cccc(OC)c2)c1 | 0.72
8 | 31.3 µM | 1.8 | c1ccc2cc(CNCCCCCCNCCSSCCNCCCCCCNCc3ccc4ccccc4c3)ccc2c1 | 0.27
9 | 46.7 µM | 1.2 | Clc1cccc(CNCCCCCCNCCSSCCNCCCCCCNCc2cccc(Cl)c2)c1 | 0.46
10 | 191 µM | 0.3 | c1ccc(CNCCCCCCNCCSSCCNCCCCCCNCc2ccccc2)cc1 | 0.9
11 | 20.3 µM | 2.8 | Oc1cccc(CNCCCCCCNCCSSCCNCCCCCCNCc2cccc(O)c2)c1 | 0.24
12 | 57.6 µM | 1 | COc1ccccc1CNCCCCCCNCCSSCCNCCCCCCNCc1ccccc1OC [BENEXTRAMINE] | 1
